This is an account of results in ChEMBL document CHEMBL3259808, “Optimization of antitrypanosomatid agents: identification of nonmutagenic drug candidates with in vivo activity” (J Med Chem, 2014).

Values joined by “and” are separate entries in the source; they are usually repeats but may differ in a detail not shown here. Equal values may be shown once. A value given as a limit tells only on which side of the number the result lay.

Data set [1] concerns Trypanosoma cruzi. The experiment in a line: Antitrypanosomal activity against Trypanosoma cruzi Tulahuen 2 epimastigotes assessed as growth inhibition after 5 days. In kind it is functional, organism-based. Particulars: Trypanosoma cruzi, Tulahuen 2, 120 h; call rule not given here. Summed up: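 Epimastigotes were grown axenically at 28 °C in BHI-tryptose with 5% FBS and seeded from a 5–7 day culture at 1 × 10⁶ cells/mL. Drug from a DMSO stock was added (final DMSO ≤0.4%; the control contained 0.4% DMSO). Duplicates were run. A600 was read at day 5, and % inhibition was calculated relative to day-0 and control readings. IC50 = concentration that halves the absorbance ratio.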

In data set [2] the test system is Salmonella typhimurium. Description: Mutagenic activity in Salmonella typhimurium TA98 at 0.005 to 0.4 ug/plate by Ames test in presence of mouse liver S9 fraction. In kind it is toxicity, organism-based. Particulars: salmonella enterica subsp. enterica serovar typhimurium. The method in brief:
(§1)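 Plate-incorporation Ames test on minimal glucose agar with 500 μL Aroclor-treated mouse liver S9 added. DMSO solutions were tested at five consecutive 3-fold dilutions from the highest non-toxic dose, in triplicate, with a DMSO negative control. Revertants were counted manually; a compound was scored mutagenic when revertants were at least twice the negative control for two or more consecutive doses.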
For orientation: The Ames test uses bacterial strains that need an amino acid and regain growth without it when mutated back.

Data set [3] concerns Trypanosoma cruzi. The experiment in a line: Antitrypanosomal activity against Trypanosoma cruzi Sylvio X-10 amastigotes infected in African green monkey Vero cells assessed as eradication of amastigotes after 5 days by Giemsa staining-based assay. Particulars: Sylvio X-10, Vero, 120 h. The format is functional, organism-based. The method in brief:
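VERO cells in RPMI 1640 with 10% hiFCS were allowed to adhere for 24 h at 37 °C in 5% CO₂, then infected with tissue-derived trypomastigotes at 10:1. Free parasites were washed off after 24 h, and cultures were treated at five compound doses (text gives 72 h / 5 days). Cultures were methanol-fixed and Giemsa-stained, and infected cells were counted among 300. Quadruplicates were run in three independent experiments. IC50/IC90 were obtained by sigmoidal regression.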

Data set [4] has as its system Salmonella typhimurium. Description: Mutagenic activity in Salmonella typhimurium TA98 at 0.005 to 0.4 ug/plate by Ames test. The note with it: salmonella enterica subsp. enterica serovar typhimurium. In kind it is toxicity, organism-based. Summed up: (§2)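 Direct plate incubation on minimal glucose agar (Vogel-Bonner E). Compound toxicity to the bacteria was checked first. DMSO solutions were tested at five consecutive 3-fold dilutions, starting from the highest non-toxic dose, in triplicate, without metabolic activation. DMSO served as negative control. Revertants were counted manually; mutagenic = revertants at least double the negative control at two or more consecutive doses.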

Data set [5] can be described thus: Cytotoxicity against African green monkey Vero cells assessed as growth inhibition at 25 uM after 48 hrs by MTT assay relative to control. Particulars: chlorocebus sabaeus, read-out: GI. In kind it is cell-based. Summed up: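 VERO cells were exposed to serial dilutions in fresh medium of compounds dissolved in DMSO, for 48 h at 37 °C in 5% CO₂. A DMSO (<0.1%) negative control was included. Growth inhibition was read by MTT at 570 nm; nifurtimox was the positive control.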
For orientation: Tetrazolium assays rely on reduction of a dye to a coloured formazan, in cell work by metabolically active cells.

Data set [6] concerns Salmonella typhimurium. The experiment in a line: Mutagenic activity in Salmonella typhimurium TA98 at 3.1 to 250 ug/plate by Ames test. The format is toxicity, organism-based. The note with it: salmonella enterica subsp. enterica serovar typhimurium. Summed up: (§3)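 Ames plate-incorporation assay with S. typhimurium TA98 in Vogel-Bonner E minimal glucose agar. Toxicity toward the bacteria was checked first. DMSO solutions were run in triplicate at five consecutive third-dilutions, starting at the highest non-toxic dose. Positive controls were 4-nitro-o-phenylenediamine (20.0 μg/plate) and 2-aminofluorene (10.0 μg/plate); DMSO was the negative control. Revertants were counted manually. A compound was called mutagenic when revertants were at least twice the negative control at two or more consecutive doses.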

In data set [7] the test system is Trypanosoma cruzi. The experiment in a line: Antitrypanosomal activity against Trypanosoma cruzi Sylvio X-10 amastigotes infected in African green monkey Vero cells assessed as eradication of amastigotes after 72 hrs by Giemsa staining-based assay. Particulars: Sylvio X-10, Vero.
The subject of data set [8] is Salmonella typhimurium. Description: Mutagenic activity in Salmonella typhimurium TA98 at 3.1 to 250 ug/plate by Ames test in presence of mouse liver S9 fraction. The format is toxicity, organism-based. Particulars: salmonella enterica subsp. enterica serovar typhimurium. The method in brief: as §3
The nature of data set [9]: Selectivity index, ratio of IC50 for human RBC to IC50 for Trypanosoma cruzi Sylvio X-10 amastigotes. Summed up:
(§4)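 Hemolysis: washed human erythrocytes (2% w/v in PBS) incubated 24 h at 37 °C with compound at final 50, 100 and 200 μM. Ten replicates per concentration. Hemoglobin release read at 405 nm against water lysis as 100%; amphotericin B 1.5 μM was the positive control. SI = IC50 red cells / parasite IC50 (Sylvio X-10 amastigotes or Tulahuen 2 epimastigotes).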

Data set [10] relates to Salmonella typhimurium. The experiment in a line: Mutagenic activity in Salmonella typhimurium TA98 at 3 to 250 ug/plate by Ames test in presence of mouse liver S9 fraction. In kind it is toxicity, organism-based. The note with it: salmonella enterica subsp. enterica serovar typhimurium. Summed up:
as §3

Data set [11] can be described thus: Selectivity index, ratio of IC50 for African green monkey Vero cells to IC50 for Trypanosoma cruzi Sylvio X-10 amastigotes. In kind it is toxicity, cell-based. The note with it: read-out: Ratio IC50. The method in brief: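 VERO cytotoxicity: cells exposed 48 h at 37 °C, 5% CO2 to serial dilutions from a maximum of 2000 μM (DMSO stocks; DMSO <0.1% control); growth inhibition read by MTT at 570 nm. Amastigote IC50: Sylvio X-10-infected VERO cells, five doses, infected cells counted among 300 (Giemsa), quadruplicate, three experiments, sigmoidal fit. SI = IC50 VERO / IC50 amastigote.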

Data set [12] relates to Salmonella typhimurium. The experiment in a line: Mutagenic activity in Salmonella typhimurium TA98 at 3 to 250 ug/plate by Ames test. The format is toxicity, organism-based. The note with it: salmonella enterica subsp. enterica serovar typhimurium. The method in brief: as §3
Data set [13] relates to Salmonella typhimurium. The experiment in a line: Mutagenic activity in Salmonella typhimurium TA98 at 0.02 to 2 ug/plate by Ames test in presence of mouse liver S9 fraction. The format is toxicity, organism-based. Particulars: salmonella enterica subsp. enterica serovar typhimurium. The method in brief:
as §1

Data set [14] deals with Salmonella typhimurium. Description: Mutagenic activity in Salmonella typhimurium TA98 at 0.02 to 2 ug/plate by Ames test. The format is toxicity, organism-based. The note with it: salmonella enterica subsp. enterica serovar typhimurium. The method in brief:
as §2

Data set [15] has as its system Trypanosoma cruzi. The experiment in a line: Antitrypanosomal activity against Trypanosoma cruzi Sylvio X-10 amastigotes infected in African green monkey Vero cells assessed as eradication of amastigotes after 72 hrs by Giemsa staining-based assay. The note with it: vero.
Data set [16] can be described thus: Selectivity index, ratio of IC50 for mouse J774.1 cells to IC50 for Trypanosoma cruzi Sylvio X-10 amastigotes. In kind it is toxicity. Particulars: read-out: Ratio IC50. Summed up: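 J774.1 macrophages grown in DMEM with 10% heat-inactivated FCS and allowed to attach 48 h, then exposed 48 h at 37 °C to 12.5–400.0 μM. Triplicates. MTT 0.1 mg/mL for 3 h, read at 560 nm; IC50 by linear regression against the solvent control. SI = IC50 J774.1 / parasite IC50 (Sylvio X-10 amastigotes or Tulahuen 2 epimastigotes, the latter measured by A600 growth inhibition at day 5).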

In data set [17] the test system is Salmonella typhimurium. Description: Mutagenic activity in Salmonella typhimurium TA98 at 0.04 to 4 ug/plate by Ames test. Particulars: salmonella enterica subsp. enterica serovar typhimurium. The format is toxicity, organism-based. Summed up:
as §3

Data set [18] concerns Salmonella typhimurium. Description: Mutagenic activity in Salmonella typhimurium TA98 at 0.04 to 4 ug/plate by Ames test in presence of mouse liver S9 fraction. In kind it is toxicity, organism-based. The note with it: salmonella enterica subsp. enterica serovar typhimurium. Summed up: as §3
The nature of data set [19]: Selectivity index, ratio of IC50 for human RBC to IC50 for Trypanosoma cruzi Tulahuen 2 epimastigotes. The method in brief:
as §4

For the molecule `C=CCn1c(C)cs/c1=N\N=C\c1ccc([N+](=O)[O-])s1`, the IC50 (as a rule, the concentration that inhibits the measured activity by half) in the data set on Trypanosoma cruzi [1] was 10 µM; with Trypanosoma cruzi [3] it was 10.5 µM. Also, the Activity entry in the data set with Salmonella typhimurium [2] and in the data set on Salmonella typhimurium [4] was “Non-toxic” each time.

For `O=[N+]([O-])c1ccc(/C=N/N=c2\[nH]c(-c3ccc(Cl)cc3)cs2)s1`, the IC50 with Trypanosoma cruzi [1] was 4.9 µM. Moreover, the inhibition at 48 h, 25 µM in data set [5] is over 50%.

For `Br.C=CCn1c(-c2ccc(Cl)cc2)cs\c1=N/N=C/C=C/C=C/c1cccs1`, the Activity entry with Salmonella typhimurium [6] and in the data set on Salmonella typhimurium [8] was “Non-toxic” in each case. For the same molecule, the IC50 in the data set on Trypanosoma cruzi [1] was 11 µM; in the data set with Trypanosoma cruzi [3], over 25 µM. For the same molecule, the IC90 (in general, the concentration at which the effect reaches the 90% level) in the data set on Trypanosoma cruzi [7] is over 25 µM.

Consider `C=CCNC(=S)N/N=C/C=C/c1ccc([N+](=O)[O-])s1`, for which, in data set [9], the Ratio IC50 was found to be 82. Also, the Activity entry with Salmonella typhimurium [10] and in the data set with Salmonella typhimurium [12] was “Toxic” each time. Further, the figures for the IC50 with Trypanosoma cruzi [1] and with Trypanosoma cruzi [3] were 1.2 µM and 1.29 µM, respectively. Also, the selectivity ratio in [11] is 60.

On to `C=CCN1C(=O)CS\C1=N/N=C/C=C/c1ccc([N+](=O)[O-])s1`, for which the Activity result is given as “Non-toxic” in the data set on Salmonella typhimurium [13] and “Toxic” in the data set with Salmonella typhimurium [14]. In [9], the Ratio IC50 is 28. Moreover, the IC50 in the data set with Trypanosoma cruzi [1] came to 1.3 µM; in the data set with Trypanosoma cruzi [3] it was 2.8 µM. Also, the selectivity ratio in data set [11] came to 80.

With `CC1CS(=O)(=O)CCN1/N=C/c1ccc([N+](=O)[O-])o1` (stereo unspecified) [NIFURTIMOX], in data set [9], the Ratio IC50 came out at 150. The IC50 in the data set on Trypanosoma cruzi [1] was 8 µM; in the data set on Trypanosoma cruzi [15] it was 0.45 µM and 2.4 µM. For the same molecule, the selectivity ratio in [16] and in data set [11] was 200 each time.

Consider `C=CCn1c(-c2ccc(N)cc2)cs\c1=N/N=C/C=C/c1ccco1`, for which the Activity result in the data set with Salmonella typhimurium [17] and in the data set on Salmonella typhimurium [18] was “Non-toxic” throughout. In addition, the IC50 in the data set on Trypanosoma cruzi [1] was 9 µM.

On to `CC(=O)N(C1=NN(C(C)=O)C(c2ccc([N+](=O)[O-])s2)S1)c1ccccc1` (stereo unspecified), for which the Ratio IC50 in data set [19] is 3. For the same molecule, the half-maximal inhibitory concentration (IC50) with Trypanosoma cruzi [1] was 2.9 µM. Further, the values for the Activity result in the data set on Salmonella typhimurium [2] and in the data set with Salmonella typhimurium [4] were “Non-toxic” and “Toxic”, respectively. Also, the inhibition at 48 h, 25 µM in [5] is over 50%.
